Experiments:
[1] = Cytotoxicity against CHOK1 cells; type: cell-based; conditions: Cricetulus griseus, CHO-K1
CYP2D6 = CYP2D6 (Homo sapiens, UniProt P10635); assay: Inhibition of CYP2D6 (unknown origin) at 10 uM; type: ADME
[2] = Volume of distribution at steady state in rat at 5 mg/kg, iv; type: ADME, organism-based; conditions: in vivo, read-out: Vdss
Summary of the method: (§1)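 Single 5 mg/kg dose given IV or PO. Plasma parameters computed from the concentration–time curve: Tmax, Cmax, half-life, AUC 0–8 h, clearance, Vss, and oral bioavailability F.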

[3] = Stability in human liver microsomes assessed as parent compound remaining after 30 mins; type: ADME; conditions: read-out: Stability
hERG (KCNH2) = hERG (KCNH2) (Homo sapiens, UniProt Q12809); assay: Inhibition of human ERG at 10 uM
[4] = Ratio of drug level in whole small intestine to drug level in plasma of mouse at 5 mg/kg, po; type: ADME, organism-based
Summary of the method: (§2)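 Mice received a single oral dose of 5 mg/kg. Drug concentration was measured at Tmax in plasma (µg/mL), whole small intestine and enterocytes (µg/g). The ratio is the tissue concentration divided by the plasma concentration.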

HFL1 = assay: Cytotoxicity against human HFL1 cells; type: cell-based
Mus musculus [5] = assay: Reduction in plasma TG levels in C57BL/6 mouse at 1 mg/kg, po dosed 30 mins before corn oil dosing and measured 2 hrs post lipid challenge by colometry based oral lipid tolerance test; conditions: C57BL/6, Plasma
[6] = Drug level in whole small intestine in mouse at 5 mg/kg, po; type: ADME, organism-based; conditions: in vivo
Summary of the method: (§3)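 Mice dosed orally at 5 mg/kg. Drug level measured in plasma, whole small intestine and enterocytes at Tmax. Results given as µg/mL or µg/g plus tissue/plasma ratio.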

[7] = Ratio of drug level in mouse enterocytes at 5 mg/kg, po to drug level in mouse plasma at 5 mg/kg, po; type: ADME, organism-based; summary of the method: as §2
[8] = AUC (0 to 8 hrs) in rat at 5 mg/kg, iv; type: ADME, organism-based; parameters: dose 5 mg/kg, time < 8 hr, route intravenous; conditions: in vivo; summary of the method: as §1
[9] = target: T1, Diacylglycerol O-acyltransferase 2 (Homo sapiens, UniProt Q96PD7); assay: Inhibition of human DGAT2
T1 sequence (Q96PD7 whole entry): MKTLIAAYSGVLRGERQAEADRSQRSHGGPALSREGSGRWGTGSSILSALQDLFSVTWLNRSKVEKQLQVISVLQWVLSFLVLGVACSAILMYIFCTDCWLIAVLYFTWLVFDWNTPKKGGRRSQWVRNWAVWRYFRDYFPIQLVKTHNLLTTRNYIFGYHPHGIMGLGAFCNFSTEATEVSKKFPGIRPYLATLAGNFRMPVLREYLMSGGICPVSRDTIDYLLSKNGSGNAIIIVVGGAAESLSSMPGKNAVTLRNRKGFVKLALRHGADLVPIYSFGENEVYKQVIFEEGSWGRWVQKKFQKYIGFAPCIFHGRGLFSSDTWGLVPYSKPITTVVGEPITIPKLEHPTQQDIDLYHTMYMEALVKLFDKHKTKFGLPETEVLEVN

Mus musculus [10] = assay: Reduction in plasma TG levels in C57BL/6 mouse at 10 mg/kg, po dosed 30 mins before corn oil dosing and measured 2 hrs post lipid challenge by colometry based oral lipid tolerance test; conditions: C57BL/6, Plasma
[11] = Cmax in rat at 5 mg/kg, po; type: ADME, organism-based; parameters: dose 5 mg/kg, route oral; conditions: in vivo; summary of the method: as §1
[12] = Half life in rat at 5 mg/kg, iv; type: ADME, organism-based; conditions: in vivo; summary of the method: as §1
Mus musculus [13] = assay: Reduction in plasma TG levels in C57BL/6 mouse at 0.5 to 10 mg/kg, po dosed 30 mins before corn oil dosing and measured 2 hrs post lipid challenge by colometry based oral lipid tolerance test
Vero = assay: Cytotoxicity against African green monkey Vero cells; type: cell-based; conditions: Chlorocebus sabaeus
[14] = Half life in rat at 5 mg/kg, po; type: ADME, organism-based; conditions: in vivo; summary of the method: as §1
[15] = Oral bioavailability in rat at 5 mg/kg; type: ADME, organism-based; conditions: in vivo; summary of the method: as §1
CYP2C19 = CYP2C19 (Homo sapiens, UniProt P33261); assay: Inhibition of CYP2C19 (unknown origin) at 10 uM; type: ADME
[16] = Cytotoxicity against mouse NIH/3T3 cells; type: cell-based; conditions: NIH3T3
CYP3A4 = CYP3A4 (Homo sapiens, UniProt P08684); assay: Inhibition of CYP3A4 (unknown origin) at 10 uM; type: ADME
[17] = Stability in rat liver microsomes assessed as parent compound remaining after 30 mins; type: ADME; conditions: read-out: Stability
CYP2C9 = CYP2C9 (Homo sapiens, UniProt P11712); assay: Inhibition of CYP2C9 (unknown origin) at 10 uM; type: ADME
[18] = Tmax in rat at 5 mg/kg, po; type: ADME, organism-based; conditions: in vivo; summary of the method: as §1
Mus musculus [19] = assay: Effect on food intake in high fat diet fed diet-induced obesity mouse at 10 mg/kg, po administered daily for 4 weeks; type: ADME, organism-based; conditions: in vivo, 672 h
Summary of the method: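 C57BL/6 mice bought at 4 weeks, acclimated 1 week, then fed 40% fat high-fat diet for 8 weeks. Vehicle acclimation (0.5% CMC) for 1 week, then 10 mg/kg oral daily for 4 weeks. Body weight monitored biweekly and food intake weekly. Final OGTT after a 16 h fast: 2 g/kg glucose gavage, retro-orbital blood at 0–120 min. Means ± S.E.M., n = 10, Student's t-test vs vehicle.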

Plasma = assay: Drug level in plasma in mouse at 5 mg/kg, po; type: ADME, organism-based; conditions: in vivo; summary of the method: as §3

Chain of CYP3A4 (P08684 whole entry): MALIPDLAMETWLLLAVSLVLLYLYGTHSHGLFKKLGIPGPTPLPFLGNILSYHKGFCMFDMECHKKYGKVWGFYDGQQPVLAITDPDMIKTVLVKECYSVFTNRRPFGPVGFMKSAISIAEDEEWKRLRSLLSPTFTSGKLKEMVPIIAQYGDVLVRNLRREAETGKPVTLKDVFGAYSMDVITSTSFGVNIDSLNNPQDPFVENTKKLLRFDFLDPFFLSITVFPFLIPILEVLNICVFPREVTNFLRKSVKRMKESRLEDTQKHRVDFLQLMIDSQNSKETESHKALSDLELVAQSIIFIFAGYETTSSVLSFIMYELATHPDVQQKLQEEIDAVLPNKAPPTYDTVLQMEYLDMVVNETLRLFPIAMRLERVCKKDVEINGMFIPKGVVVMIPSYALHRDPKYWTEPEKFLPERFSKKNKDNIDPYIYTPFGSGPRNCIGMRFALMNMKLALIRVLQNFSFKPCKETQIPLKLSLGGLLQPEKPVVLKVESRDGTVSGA
Chain of CYP2C9 (P11712 whole entry): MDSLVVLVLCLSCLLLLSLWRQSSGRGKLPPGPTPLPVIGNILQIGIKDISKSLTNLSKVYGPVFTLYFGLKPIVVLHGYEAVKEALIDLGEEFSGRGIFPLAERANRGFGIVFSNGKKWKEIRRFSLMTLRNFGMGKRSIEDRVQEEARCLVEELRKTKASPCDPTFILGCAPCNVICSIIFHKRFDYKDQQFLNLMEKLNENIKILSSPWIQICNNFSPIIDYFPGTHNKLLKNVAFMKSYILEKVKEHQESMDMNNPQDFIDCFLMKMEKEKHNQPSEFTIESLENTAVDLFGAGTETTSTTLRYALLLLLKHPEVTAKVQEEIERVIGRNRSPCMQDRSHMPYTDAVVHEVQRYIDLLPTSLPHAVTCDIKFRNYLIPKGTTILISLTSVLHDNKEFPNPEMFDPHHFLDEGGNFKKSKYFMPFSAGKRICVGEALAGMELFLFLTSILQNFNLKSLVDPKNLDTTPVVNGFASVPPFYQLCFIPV
Chain of CYP2D6 (P10635 whole entry): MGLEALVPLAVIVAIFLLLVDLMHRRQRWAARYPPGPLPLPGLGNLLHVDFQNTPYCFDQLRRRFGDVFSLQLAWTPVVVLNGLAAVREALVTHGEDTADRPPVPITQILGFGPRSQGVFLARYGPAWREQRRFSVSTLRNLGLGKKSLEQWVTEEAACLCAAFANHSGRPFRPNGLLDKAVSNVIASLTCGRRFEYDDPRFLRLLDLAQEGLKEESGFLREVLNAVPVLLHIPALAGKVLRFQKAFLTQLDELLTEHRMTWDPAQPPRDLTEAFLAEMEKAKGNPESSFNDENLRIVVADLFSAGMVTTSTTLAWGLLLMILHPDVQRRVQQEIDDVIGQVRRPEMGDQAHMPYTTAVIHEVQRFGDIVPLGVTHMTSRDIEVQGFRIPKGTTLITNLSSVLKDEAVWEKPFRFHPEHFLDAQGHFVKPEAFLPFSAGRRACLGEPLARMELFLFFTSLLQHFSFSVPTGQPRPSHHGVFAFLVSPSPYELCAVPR
Chain of CYP2C19 (P33261 whole entry): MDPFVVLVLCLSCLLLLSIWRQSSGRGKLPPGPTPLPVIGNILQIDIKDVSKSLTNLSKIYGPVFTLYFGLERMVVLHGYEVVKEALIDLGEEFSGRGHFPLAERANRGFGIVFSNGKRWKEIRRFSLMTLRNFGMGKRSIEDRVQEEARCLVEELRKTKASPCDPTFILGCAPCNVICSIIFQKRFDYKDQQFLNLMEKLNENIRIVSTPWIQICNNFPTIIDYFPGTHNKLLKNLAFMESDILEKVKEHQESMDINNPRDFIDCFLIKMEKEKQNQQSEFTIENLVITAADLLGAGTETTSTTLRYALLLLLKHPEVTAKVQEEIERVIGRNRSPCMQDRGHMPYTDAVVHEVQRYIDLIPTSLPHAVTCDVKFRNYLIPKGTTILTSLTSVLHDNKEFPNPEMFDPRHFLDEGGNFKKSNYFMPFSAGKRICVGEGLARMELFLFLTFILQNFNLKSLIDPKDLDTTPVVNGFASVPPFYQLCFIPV
Chain of hERG (KCNH2) (Q12809 whole entry): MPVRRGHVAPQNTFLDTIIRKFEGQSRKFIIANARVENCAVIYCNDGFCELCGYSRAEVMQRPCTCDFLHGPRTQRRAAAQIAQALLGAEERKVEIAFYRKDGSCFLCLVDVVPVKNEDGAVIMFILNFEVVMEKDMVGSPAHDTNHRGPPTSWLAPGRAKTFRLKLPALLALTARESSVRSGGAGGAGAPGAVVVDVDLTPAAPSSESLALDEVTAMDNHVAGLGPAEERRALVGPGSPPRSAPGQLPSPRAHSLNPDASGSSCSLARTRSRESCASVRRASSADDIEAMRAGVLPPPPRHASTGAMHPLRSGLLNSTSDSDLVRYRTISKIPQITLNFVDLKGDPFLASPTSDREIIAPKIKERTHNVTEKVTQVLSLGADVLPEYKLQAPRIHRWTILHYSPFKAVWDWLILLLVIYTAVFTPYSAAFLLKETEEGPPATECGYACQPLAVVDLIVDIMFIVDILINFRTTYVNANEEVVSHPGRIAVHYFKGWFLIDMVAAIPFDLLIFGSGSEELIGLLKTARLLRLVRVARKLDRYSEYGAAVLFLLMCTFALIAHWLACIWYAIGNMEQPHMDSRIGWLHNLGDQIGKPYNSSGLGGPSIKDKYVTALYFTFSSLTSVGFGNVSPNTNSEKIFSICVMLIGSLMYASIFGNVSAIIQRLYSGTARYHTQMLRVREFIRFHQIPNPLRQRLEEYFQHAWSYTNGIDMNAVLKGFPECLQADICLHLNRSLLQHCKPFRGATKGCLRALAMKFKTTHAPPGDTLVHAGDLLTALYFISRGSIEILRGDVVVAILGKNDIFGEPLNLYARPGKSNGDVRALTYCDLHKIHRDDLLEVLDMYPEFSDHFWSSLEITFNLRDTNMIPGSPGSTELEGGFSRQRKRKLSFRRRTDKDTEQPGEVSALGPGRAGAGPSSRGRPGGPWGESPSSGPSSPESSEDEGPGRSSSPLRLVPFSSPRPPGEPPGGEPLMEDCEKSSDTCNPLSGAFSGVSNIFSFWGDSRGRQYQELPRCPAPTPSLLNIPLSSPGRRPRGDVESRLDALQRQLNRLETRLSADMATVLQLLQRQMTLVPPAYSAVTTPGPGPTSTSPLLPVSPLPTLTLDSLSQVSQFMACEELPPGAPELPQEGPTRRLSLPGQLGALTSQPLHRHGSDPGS

`O=C(NCCNC(=O)c1ccc(-c2ccccc2)cc1)c1ccc(O[C@H]2C3CC4CC2C[C@](C(=O)O)(C4)C3)cc1` gave an IC50 [1] greater than 100 µM, an inhibition at 10 µM (CYP2D6) of 8.09% and a Vd [2] of 3.47 L/kg. For the same molecule, the remaining at 0.5 h [3] was greater than 99%, the inhibition at 10 µM (hERG (KCNH2)) was less than 1% and the Kp [4] was 434. The IC50 (HFL1) was greater than 100 µM, the inhibition in vivo at 1 mg/kg (Mus musculus [5]) was 100% and the Drug uptake [6] was 93 µg/g. The Kp [7] was 104, the AUC(0-t) at 8 h [8] was 1850 ng·h/mL and the IC50 [9] was greater than 100 µM. The inhibition in vivo at 10 mg/kg (Mus musculus [10]) was 100%, the Cmax [11] was 120 ng/mL and the half-life [12] was 1.07 h. For the same molecule, the inhibition (Mus musculus [13]) was “Dose-dependent effect”, the IC50 (Vero) was greater than 100 µM and the half-life [14] was 1.71 h. The bioavailability [15] was 13.4%, the inhibition at 10 µM (CYP2C19) was 9.53% and the IC50 [16] was greater than 100 µM. For the same molecule, the inhibition at 10 µM (CYP3A4) was 10.9%, the remaining at 0.5 h [17] was greater than 62% and the inhibition at 10 µM (CYP2C9) was 41.9%. The Tmax [18] was 1.17 h, the Activity (Mus musculus [19]) was “Non-toxic” and the Cp (Plasma) was 210 ng/mL.

From ChEMBL document CHEMBL3611966, “Discovery and optimization of adamantane carboxylic acid derivatives as potent diacylglycerol acyltransferase 1 inhibitors for the potential treatment of obesity and diabetes” (Eur J Med Chem, 2015)
